Results from ChEMBL document CHEMBL4251567 (Eur J Med Chem, 2018).

How the values were obtained:
[1] = target: Histone deacetylase 1 (Homo sapiens) (UniProt Q13547); experiment: Inhibition of HDAC1 in human HeLa-S3 cell lysates assessed as remaining activity at 1.6 x 10^-5 M preincubated for 15 mins followed by HDAC-Glo substrate addition measured after 30 to 40 mins by […] relative to control
Procedure, shortened: (§1)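 HDAC1 was captured from HeLa-S3 lysate (100 μg/mL) onto wells precoated with anti-HDAC1 antibody (10 μg/mL, carbonate buffer pH 9.4) and milk-blocked, 1 h at 4 °C, then washed. Inhibitor in DMSO was added in HDAC-Glo buffer for 15 min at room temperature. HDAC-Glo reagent was added and luminescence read after 30-40 min. Concentrations are final. No-antibody background subtracted; % of DMSO control.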

[2] = target: Histone deacetylase 3 (Homo sapiens) (UniProt O15379); experiment: Inhibition of HDAC3 in human HeLa-S3 cell lysates assessed as remaining activity at 8 x 10^-6 M preincubated for 15 mins followed by HDAC-Glo substrate addition measured after 30 to 40 mins by […] relative to control
Procedure, shortened: (§2)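 Antibody-capture (ELISA-type) assay: HDAC antibody coated in carbonate/bicarbonate buffer pH 9.4, wells blocked with 5% milk in TBST. HeLa-S3 lysate added at 1 mg/mL for HDAC3, 1 h at 4 °C, then washed. Inhibitor in DMSO preincubated 15 min at RT in HDAC-Glo buffer. HDAC-Glo reagent added, luminescence read after 30-40 min. Concentrations are final. Background = no-antibody well; activity given as % of DMSO control.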

[3] = target: T1, Histone deacetylase (Homo sapiens) (UniProt Q13547+O15379+Q9UBN7+Q92769+Q9UQL6+Q8WUI4+Q9BY41+Q96DB2+P56524+Q9UKV0+Q969S8); experiment: Inhibition of HDAC in human HeLa-S3 cell lysates assessed as residual activity at 1.2 x 10^-5 M preincubated for 15 mins followed by HDAC-Glo substrate addition measured after 35 mins by […] relative to control; format: protein assay
[4] = target: Histone deacetylase 2 (Homo sapiens) (UniProt Q92769); experiment: Inhibition of HDAC2 in human HeLa-S3 cell lysates assessed as remaining activity at […] preincubated for 15 mins followed by HDAC-Glo substrate addition measured after 30 to 40 mins by […] relative to control
[5] = target: T1, Histone deacetylase (Homo sapiens); experiment: Inhibition of HDAC in human HeLa-S3 cell lysates assessed as residual activity at 3 x 10^-6 M preincubated for 15 mins followed by HDAC-Glo substrate addition measured after 35 mins by […] relative to control; format: protein assay
[6] = target: Histone deacetylase 3 (Homo sapiens) (UniProt O15379); experiment: Inhibition of HDAC3 in human HeLa-S3 cell lysates assessed as remaining activity at 1 x 10^-6 M preincubated for 15 mins followed by HDAC-Glo substrate addition measured after 30 to 40 mins by […] relative to control; procedure, shortened: as §2
[7] = target: Histone deacetylase 1 (Homo sapiens) (UniProt Q13547); experiment: Inhibition of HDAC1 in human HeLa-S3 cell lysates assessed as remaining activity at 1 x 10^-6 M preincubated for 15 mins followed by HDAC-Glo substrate addition measured after 30 to 40 mins by fluorimetric method relative to control; procedure, shortened: as §1
[8] = target: Histone deacetylase 1 (Homo sapiens) (UniProt Q13547); experiment: Inhibition of HDAC1 in human HeLa-S3 cell lysates assessed as remaining activity at […] preincubated for 15 mins followed by HDAC-Glo substrate addition measured after 30 to 40 mins by […] relative to control
[9] = target: Histone deacetylase 3 (Homo sapiens) (UniProt O15379); experiment: Inhibition of HDAC3 in human HeLa-S3 cell lysates assessed as remaining activity at 2 x 10^-6 M preincubated for 15 mins followed by HDAC-Glo substrate addition measured after 30 to 40 mins by […] relative to control; procedure, shortened: as §2
[10] = target: T1, Histone deacetylase (Homo sapiens); experiment: Inhibition of HDAC in human HeLa-S3 cell lysates assessed as residual activity at 6 x 10^-6 M preincubated for 15 mins followed by HDAC-Glo substrate addition measured after 35 mins by […] relative to control; format: protein assay
Procedure, shortened: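 Lysate (1 μg total protein) in HDAC-Glo buffer was preincubated with inhibitor in DMSO for 15 min at room temperature. HDAC-Glo substrate/developer reagent was added and luminescence read after 35 min. Concentrations are final. Signal corrected for a no-lysate blank; % of DMSO control.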

[11] = target: T1, Histone deacetylase (Homo sapiens); experiment: Inhibition of HDAC in human HeLa-S3 cell lysates assessed as residual activity at 4.8 x 10^-5 M preincubated for 15 mins followed by HDAC-Glo substrate addition measured after 35 mins by […] relative to control; format: protein assay
[12] = target: Histone deacetylase 1 (Homo sapiens) (UniProt Q13547); experiment: Inhibition of HDAC1 in human HeLa-S3 cell lysates assessed as remaining activity at 4 x 10^-6 M preincubated for 15 mins followed by HDAC-Glo substrate addition measured after 30 to 40 mins by […] relative to control; procedure, shortened: as §1
[13] = target: Histone deacetylase 2 (Homo sapiens) (UniProt Q92769); experiment: Inhibition of HDAC2 in human HeLa-S3 cell lysates assessed as remaining activity at 1.25 uM preincubated for 15 mins followed by HDAC-Glo substrate addition measured after 30 to 40 mins by […] relative to control
Procedure, shortened: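 Same antibody-capture format as the other class I isoforms. HeLa-S3 lysate added at 100 μg/mL for HDAC1 and HDAC2, 1 h at 4 °C, then washed. Inhibitor in DMSO preincubated 15 min at RT; HDAC-Glo reagent added and luminescence read after 30-40 min. Concentrations are final. Signal corrected against a well without antibody; activity expressed as % of DMSO control.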

Sequence of Histone deacetylase 3 (Homo sapiens) (O15379 whole entry): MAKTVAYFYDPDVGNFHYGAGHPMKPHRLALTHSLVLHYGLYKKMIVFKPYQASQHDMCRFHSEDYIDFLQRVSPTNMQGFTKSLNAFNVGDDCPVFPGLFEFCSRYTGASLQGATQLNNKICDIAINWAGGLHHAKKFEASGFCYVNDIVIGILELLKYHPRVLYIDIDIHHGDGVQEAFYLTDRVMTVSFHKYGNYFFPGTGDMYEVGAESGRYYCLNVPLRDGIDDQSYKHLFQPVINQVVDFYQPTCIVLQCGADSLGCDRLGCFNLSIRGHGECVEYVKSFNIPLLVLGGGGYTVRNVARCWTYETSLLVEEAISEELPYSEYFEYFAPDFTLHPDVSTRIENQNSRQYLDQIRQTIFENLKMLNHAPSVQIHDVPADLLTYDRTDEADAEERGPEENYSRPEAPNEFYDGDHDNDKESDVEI
Sequence of Histone deacetylase 1 (Homo sapiens) (Q13547 whole entry): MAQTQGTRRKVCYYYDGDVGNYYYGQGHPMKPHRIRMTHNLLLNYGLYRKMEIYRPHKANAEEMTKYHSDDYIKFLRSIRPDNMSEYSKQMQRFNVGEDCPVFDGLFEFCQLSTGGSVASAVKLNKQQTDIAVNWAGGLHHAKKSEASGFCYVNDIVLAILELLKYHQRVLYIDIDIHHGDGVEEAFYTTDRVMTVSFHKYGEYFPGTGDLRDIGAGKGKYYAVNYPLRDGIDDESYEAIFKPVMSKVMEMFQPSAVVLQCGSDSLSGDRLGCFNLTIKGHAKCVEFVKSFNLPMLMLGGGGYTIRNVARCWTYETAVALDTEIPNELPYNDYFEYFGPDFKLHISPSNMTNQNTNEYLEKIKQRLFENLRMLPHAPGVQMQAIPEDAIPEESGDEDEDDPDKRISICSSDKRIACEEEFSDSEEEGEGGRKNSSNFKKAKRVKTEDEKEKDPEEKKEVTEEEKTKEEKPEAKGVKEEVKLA
Sequence of Histone deacetylase 2 (Homo sapiens) (Q92769 whole entry, canonical isoform): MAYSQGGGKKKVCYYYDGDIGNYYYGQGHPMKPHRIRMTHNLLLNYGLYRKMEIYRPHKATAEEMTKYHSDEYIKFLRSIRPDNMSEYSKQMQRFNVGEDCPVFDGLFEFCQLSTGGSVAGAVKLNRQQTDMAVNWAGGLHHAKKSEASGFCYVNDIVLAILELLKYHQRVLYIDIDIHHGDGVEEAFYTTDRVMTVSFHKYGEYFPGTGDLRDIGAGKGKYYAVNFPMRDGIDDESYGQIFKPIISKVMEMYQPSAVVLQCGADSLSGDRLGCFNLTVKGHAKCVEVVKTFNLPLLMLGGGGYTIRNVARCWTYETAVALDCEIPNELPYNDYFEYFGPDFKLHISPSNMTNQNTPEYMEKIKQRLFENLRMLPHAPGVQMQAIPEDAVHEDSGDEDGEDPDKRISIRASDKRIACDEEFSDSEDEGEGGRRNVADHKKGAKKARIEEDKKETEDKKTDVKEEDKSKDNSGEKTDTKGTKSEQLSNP

Row | Activity [1] | Activity [2] | Activity [3] | Activity [4] | Activity [5] | Activity [6] | Activity [7] | Activity [8] | Activity [9] | Activity [10] | Activity [11] | Activity [12] | Activity [13] | SMILES
1 | 19% | 52% | 53% | 87% | 92% | 83% | 81% | 91% | 71% | 82% | 12% | 58% | – | CCC(CCCC(=O)Nc1ccccc1)CCC(=O)NO (stereo not drawn)
2 | – | – | – | – | – | – | – | – | – | – | – | – | 101% | CCCCCCC(CCCC(=O)Nc1ccccc1)CCC(=O)NO (stereo not drawn)
